In publication PMC8383301 (Molecular Pharmaceutics, 2021):
“Also recorded” adds a separate entry of the source. Where two headings read alike, the source gives them in different places.

How the values were obtained:
[1] = test system: P-gp; settings: isolated brain capillaries in vitro; cited from earlier work
[2] = test system: P-gp; settings: long-term exposure (60 days); rat brain microvascular endothelial cells in vitro; cited from earlier work
[3] = test system: P-gp; settings: transgenic mouse model of human AD; treatment for 7 days; cited from earlier work
[4] = test system: P-gp; settings: enriched diet; mice models of AD; cited from earlier work
[5] = test system: P-gp; settings: caco-2 cells; cited from earlier work
[6] = test system: P-gp; settings: colo-320 cells; cited from earlier work
[7] = test system: P-glycoprotein (P-gp); assay: Western blot of P-gp expression in whole-brain tissue; type: in vivo, Wistar rats; settings: MC111 4.5 or 6 mg/kg, 24 h
[8] = Safety of MC111 administration to rats; type: in vivo; settings: 6 mg/kg dose
[9] = test system: P-glycoprotein (P-gp); set-up: species or system Wistar rats; settings: rat, in vivo
[10] = test system: breast cancer resistance protein (BCRP); settings: colo-320 and MCF7 cells; cited from earlier work
[11] = rat, in vivo, 4.5 mg/kg
[12] = test system: pregnane X receptor (PXR); assay: Western blot of PXR expression in whole-brain tissue; type: in vivo, Wistar rats
How it was run: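 Male Wistar rats (RjHan:WI) got a single i.v. tail-vein dose of 4.5 or 6 mg/kg (n = 6 each) or vehicle (n = 6) under isoflurane, 24 h before scanning. The vehicle was 5% DMSO, 10% PEG 300 and 85% water. Whole-brain tissue was extracted in cold RIPA with protease inhibitors (~10:1 v/w). Semidry transfer to PVDF ran 2 h; blocking was 1 h in 3% BSA/TBST. PXR was normalised to histone H3, and group means to control.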

[13] = test system: P-gp; settings: SW480 human colon adenocarcinoma cells; cited from earlier work

## CC(C)=CCC[C@]1(C)[C@@H](CC=C(C)C)C[C@@]2(CC=C(C)C)C(=O)[C@]1(C(=O)C(C)C)C(=O)C(CC=C(C)C)=C2O [hyperforin]
[1]
  P-gp expression and function: increase

## NC(=O)N1c2ccccc2C=Cc2ccccc21 [carbamazepine]
[2]
  P-gp expression levels and P-gp function: increased

## CCC1(c2ccccc2)C(=O)NC(=O)NC1=O [phenobarbital]
[2]
  P-gp expression levels and P-gp function: increased

## CC(=O)[C@H]1[C@H](C#N)C[C@H]2[C@@H]3CC=C4C[C@@H](O)CC[C@]4(C)[C@H]3CC[C@@]21C [pregnenolone-16α-carbonitrile]
[3]
  P-gp function: restored

## C=C1/C(=C\C=C2/CCC[C@]3(C)[C@@H]([C@H](C)CCCC(C)(C)O)CC[C@@H]23)C[C@@H](O)C[C@@H]1O [1,25-Dihydroxyvitamin D3]
[4]
  Aβ deposition: reduced
  P-gp function: induced

## COc1cc2c(c(OC)c1OC)-c1ccc(OC)c(=O)cc1[C@@H](NC(C)=O)CC2 [colchicine]
[5]
  P-gp expression: increased
  P-gp function: without increasing

## O=C1NC(=O)C(c2ccccc2)(c2ccccc2)N1 [phenytoin]
[2]
  P-gp expression levels and P-gp function: increased

## CO[C@H]1/C=C/O[C@@]2(C)Oc3c(C)c(O)c4c(O)c(c(/C=N/N5CCN(C)CC5)c(O)c4c3C2=O)NC(=O)/C(C)=C\C=C\[C@H](C)[C@H](O)[C@@H](C)[C@@H](O)[C@@H](C)[C@H](OC(C)=O)[C@@H]1C [rifampin]
[1]
  P-gp expression and function: increase

## Oc1ccc(-c2ccc(CN3CCN(C4CCCCC4)CC3)cc2)cc1 [MC111, 4′-((4-cyclohexylpiperazin-1-yl)methyl)-[1,1′-biphenyl]-4-ol]
[6]
  [3H]verapamil efflux (P-gp function): increase
[7]
  P-gp expression, treated vs control: did not detect changes; also recorded: no significant differences
[8]
  safety of administration: safely administered
[9]
  SUV–TAC of the whole brain, differences among the groups: did not find any significant differences
  decrease of whole-brain K1 compared to the low-dose group: 29%
[9]; 4.5 mg/kg
  SUV40–60 min of the whole brain: 0.45 ± 0.02
  decrease of VT and K1 values compared to the control group: not statistically significant
  decrease of whole-brain K1 compared to controls: 7%
  decrease of whole-brain VT compared to controls: 6%
[9]; 6 mg/kg
  K1 and VT values compared to the control group: significant reduction
  decrease of whole-brain K1 compared to controls: 34%
[10]
  BCRP function and expression: activates
[11]
  Ke vs control group: no significant differences
[12]
  PXR expression levels, treated vs control: did not detect any increase
[12]; high-dose group, MC111 6 mg/kg
  PXR expression levels: tendency to lower levels
[13]
  P-gp expression: increases

## CCCC(CCC)C(=O)O [valproic acid]
[2]
  P-gp expression levels and P-gp function: increased
